According to ChEMBL document CHEMBL1144570, “C6-(N,N-butyl-methyl-heptanamide) derivatives of estrone and estradiol as inhibitors of type 1 17beta-hydroxysteroid dehydrogenase: Chemical synthesis and biological evaluation” (2007):
The source made the active and inactive calls. The rule behind the calls is not given here.

How the values were obtained:
[1] = target: T1, 17-beta-hydroxysteroid dehydrogenase type 1 (Homo sapiens) (UniProt P14061); assay: Inhibition of 17beta-HSD1 over-expressed in intact HEK293 cells at 1 uM; type: cell-based
T1 sequence (whole entry): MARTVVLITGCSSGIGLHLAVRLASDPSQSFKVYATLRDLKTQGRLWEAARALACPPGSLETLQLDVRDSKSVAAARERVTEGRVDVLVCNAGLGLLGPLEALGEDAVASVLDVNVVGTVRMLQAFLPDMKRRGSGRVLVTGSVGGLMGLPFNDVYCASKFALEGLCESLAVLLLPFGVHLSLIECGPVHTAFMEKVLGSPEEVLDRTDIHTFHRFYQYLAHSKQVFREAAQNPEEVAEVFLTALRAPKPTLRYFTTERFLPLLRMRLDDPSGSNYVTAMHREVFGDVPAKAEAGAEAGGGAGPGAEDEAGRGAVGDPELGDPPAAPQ
Outline: (§1)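 Transfected HEK-293 cells expressing type 1 17β-HSD were plated at 5000 cells/well. Inhibitors were added in ethanol and incubated 24 h. [4-14C]-E1 (60 nM) was then added for 15 min. Labelled E1 and E2 were extracted from the medium and quantified. Values are the mean of five experiments in quadruplicate, SD < ±8%.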

[2] = target: T1, 17-beta-hydroxysteroid dehydrogenase type 1 (Homo sapiens); assay: Inhibition of 17beta-HSD1 over-expressed in intact HEK293 cells at 0.1 uM; type: cell-based; outline: as §1
[3] = target: T2, 3-keto-steroid reductase/17-beta-hydroxysteroid dehydrogenase 7 (Homo sapiens) (UniProt P56937); assay: Inhibition of 17beta-HSD7 over-expressed in intact HEK293 cells at 10 uM; type: cell-based
T2 sequence (whole entry): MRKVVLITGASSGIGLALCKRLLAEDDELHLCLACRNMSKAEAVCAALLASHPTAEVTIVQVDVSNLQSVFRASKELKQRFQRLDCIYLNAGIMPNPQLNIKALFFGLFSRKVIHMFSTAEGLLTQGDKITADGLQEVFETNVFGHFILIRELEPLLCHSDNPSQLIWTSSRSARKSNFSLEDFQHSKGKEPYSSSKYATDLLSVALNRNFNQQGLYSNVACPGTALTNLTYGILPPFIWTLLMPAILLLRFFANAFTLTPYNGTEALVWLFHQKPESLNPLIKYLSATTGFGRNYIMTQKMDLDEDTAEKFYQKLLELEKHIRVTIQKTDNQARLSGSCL
Outline: (§2)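 Intact transfected HEK-293 cells expressing type 7 17β-HSD. Inhibition of reductive conversion of E1 (60 nM) to E2. One run in triplicate, SD < ±5%.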

[4] = target: T3, Very-long-chain 3-oxoacyl-CoA reductase (Homo sapiens) (UniProt Q53GQ0); assay: Inhibition of 17beta-HSD12 over-expressed in intact HEK293 cells at 10 uM; type: cell-based
T3 sequence (whole entry): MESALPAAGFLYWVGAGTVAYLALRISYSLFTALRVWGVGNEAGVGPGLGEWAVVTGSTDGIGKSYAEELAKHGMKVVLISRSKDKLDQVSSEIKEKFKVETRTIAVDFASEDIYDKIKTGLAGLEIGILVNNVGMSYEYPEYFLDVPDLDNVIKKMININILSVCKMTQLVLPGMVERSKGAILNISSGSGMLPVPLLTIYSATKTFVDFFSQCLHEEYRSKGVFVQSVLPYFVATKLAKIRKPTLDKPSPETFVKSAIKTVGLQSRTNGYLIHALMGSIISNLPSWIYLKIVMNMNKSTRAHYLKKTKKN
Outline: (§3)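 Transfected HEK-293 cells expressing type 12 17β-HSD were plated at 1.5×10^5 cells/well. Inhibitor in ethanol plus [4-14C]-E1 (60 nM) were added in fresh medium for 24 h. E1 to E2 conversion was quantified after steroid extraction. Values are the mean of two experiments in triplicate, SD < ±5%.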

[5] = target: T3, Very-long-chain 3-oxoacyl-CoA reductase (Homo sapiens); assay: Inhibition of 17beta-HSD12 over-expressed in intact HEK293 cells at 1 uM; type: cell-based; outline: as §3
[6] = target: T1, 17-beta-hydroxysteroid dehydrogenase type 1 (Homo sapiens); assay: Inhibition of 17beta-HSD1 over-expressed in intact HEK293 cells at 10 uM; type: cell-based; outline: as §1
[7] = target: T1, 17-beta-hydroxysteroid dehydrogenase type 1 (Homo sapiens); assay: Inhibition of 17beta-HSD1 over-expressed in intact T47D cells at 1 uM; type: cell-based
Outline: (§4)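 Intact T-47D cells, which express endogenous type 1 17β-HSD, were seeded at 3×10^4 cells/well in proliferation assay medium. After 48 h, [4-14C]-E1 (60 nM) and inhibitor in ethanol (0.5% v/v) were added in fresh medium for 24 h. Labelled E1 and E2 were extracted and quantified. Values are the mean of two experiments in triplicate, SD < ±5%.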

[8] = target: T2, 3-keto-steroid reductase/17-beta-hydroxysteroid dehydrogenase 7 (Homo sapiens); assay: Inhibition of 17beta-HSD7 over-expressed in intact HEK293 cells at 1 uM; type: cell-based; outline: as §2
[9] = system: T47D; assay: Decrease in cell growth of estrogen-starved ER expressing T47D cells after 10 days relative to control; type: functional, cell-based; conditions: Homo sapiens
Outline: (§5)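 Cells were moved to medium with insulin (50 ng/mL) and 5% dextran-coated charcoal-treated FBS to remove estrogens, then seeded at 3000 cells/well. After 48 h, inhibitor dilutions in growth medium were added, with medium replaced every 2 days. Cells were grown 10 days in triplicate. Growth was read with the CellTiter 96 AQueous assay and expressed as % of control (100%).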

[10] = target: T1, 17-beta-hydroxysteroid dehydrogenase type 1 (Homo sapiens); assay: Inhibition of 17beta-HSD1 over-expressed in intact T47D cells at 0.1 uM; type: cell-based; outline: as §4
[11] = target: T1, 17-beta-hydroxysteroid dehydrogenase type 1 (Homo sapiens); assay: Inhibition of 17beta-HSD1 over-expressed in intact T47D cells at 10 uM; type: cell-based; outline: as §4
[12] = target: T1, 17-beta-hydroxysteroid dehydrogenase type 1 (Homo sapiens); assay: Inhibition of 17beta-HSD1 overexpressed in homogenated HEK293 cells at 1 uM; type: cell-based
Outline: (§6)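 Homogenate of HEK-293 cells overexpressing type 1 17β-HSD. Reductive conversion of E1 (100 nM) to E2 with NADH cofactor. Percent inhibition from one run in triplicate, SD < ±5%.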

[13] = target: T1, 17-beta-hydroxysteroid dehydrogenase type 1 (Homo sapiens); assay: Inhibition of 17beta-HSD1 over-expressed in homogenated HEK293 cells at 0.1 uM; type: cell-based; outline: as §6
[14] = system: T47D; assay: Increase in cell growth of estrogen-starved ER expressing T47D cells at 0.01 uM relative to control after 10 days; type: functional, Homo sapiens; outline: as §5
[15] = system: MCF7; assay: Increase in cell growth of estrogen-starved ER expressing MCF7 cells at 0.01 uM relative to control after 10 days; type: functional, Homo sapiens; outline: as §5
[16] = system: MCF7; assay: Increase in cell growth of estrogen-starved ER expressing MCF7 cells at 1 uM relative to control after 10 days; type: functional, Homo sapiens; outline: as §5
[17] = system: T47D; assay: Effect on cell proliferation of estrogen-starved ER expressing T47D cells at 1 uM relative to control after 10 days; type: functional, cell-based; conditions: Homo sapiens; outline: as §5
[18] = system: T47D; assay: Increase in cell growth of estrogen-starved ER expressing T47D cells at 10 nM relative to control after 10 days; type: functional, Homo sapiens; outline: as §5
[19] = system: MCF7; assay: Increase in cell growth of estrogen-starved ER expressing MCF7 cells at 10 nM relative to control after 10 days; type: functional, Homo sapiens; outline: as §5
[20] = target: T1, 17-beta-hydroxysteroid dehydrogenase type 1 (Homo sapiens); assay: Inhibition of 17beta-HSD1 over-expressed in intact HEK293 cells; type: cell-based
Outline: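 Transfected HEK-293 cells overexpressing type 1 17β-HSD, plated at 5000 cells/well, given ethanolic inhibitor solutions and incubated 24 h. [4-14C]-E1 (60 nM) then added for 15 min. Labelled E1 and E2 extracted from medium and quantified, giving percent inhibition of E1→E2 reduction at 10, 1 and 0.1 μM. Mean of five experiments in quadruplicate.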

[21] = system: MCF7; assay: Decrease in cell growth of estrogen-starved ER expressing MCF7 cells at 1 uM relative to control after 10 days; type: functional, cell-based; conditions: Homo sapiens; outline: as §5
[22] = system: T47D; assay: Increase in cell growth of estrogen-starved ER expressing T47D cells at 1 uM relative to control after 10 days; type: functional, cell-based; conditions: Homo sapiens; outline: as §5
[23] = system: T47D; assay: Increase in cell growth of estrogen-starved ER expressing T47D cells at 0.1 uM relative to control after 10 days; type: functional, Homo sapiens; outline: as §5

SMILES	inhibition [1]	inhibition [2]	inhibition [3]	inhibition [4]	inhibition [5]	inhibition [6]	inhibition [7]	inhibition [8]	inhibition [10]	inhibition [11]	inhibition [12]	inhibition [13]	Activity [20]	other results
CCCCN(C)C(=O)CCCCCC[C@@H]1C[C@@H]2[C@H](CC[C@]3(C)[C@@H](O)CC[C@@H]23)c2ccc(O)cc21	21%	11%	27%	30%	1%	49%	82%	0%	29%	95%	46%	15%	–	Activity [9]: Active
CCCCN(C)C(=O)CCCCCC[C@@H]1C[C@@H]2[C@H](CC[C@]3(C)[C@@H](O)CC[C@@H]23)c2cc(OC)c(O)cc21	15%	13%	17%	22%	0%	28%	32%	0%	11%	81%	–	–	–	Activity [14]: 2.3; Activity [15]: 1.7; Activity [16]: 1.1; Activity [17]: inactive
C[C@]12CC[C@@H]3c4ccc(O)cc4CC[C@H]3[C@@H]1CC[C@@H]2O [ESTRADIOL]	–	–	–	–	–	–	–	–	–	–	–	–	–	Activity [18]: 3; Activity [19]: 1.8
C[C@]12CC[C@@H]3c4ccc(O)cc4[C@H](O)C[C@H]3[C@@H]1CC[C@@H]2O	–	–	–	–	–	–	–	–	–	–	–	–	inactive	–
C[C@]12CC[C@@H]3c4ccc(O)cc4CC[C@H]3[C@@H]1CCC2=O	38%	8%	0%	0%	0%	83%	85%	0%	36%	93%	59%	19%	–	–
CCCCN(C)C(=O)CCCCCC[C@@H]1C[C@@H]2[C@H](CC[C@]3(C)C(=O)CC[C@@H]23)c2ccc(O)cc21	20%	8%	31%	40%	0%	31%	57%	7%	19%	92%	23%	12%	–	Activity [21]: Active
CCCCN(C)C(=O)CCCCCC[C@H]1C[C@@H]2[C@H](CC[C@]3(C)[C@@H](O)CC[C@@H]23)c2ccc(O)cc21	11%	3%	24%	30%	1%	15%	21%	11%	9%	74%	17%	9%	–	–
C[C@]12CC[C@H]3C(=CCc4cc(O)ccc43)[C@@H]1CC[C@@H]2O	–	–	–	–	–	–	–	–	–	–	–	–	inactive	–
CCCCN(C)C(=O)CCCCCC[C@H]1C[C@@H]2[C@H](CC[C@]3(C)C(=O)CC[C@@H]23)c2ccc(O)cc21	5%	3%	29%	44%	3%	14%	19%	5%	7%	71%	16%	3%	–	–
C[C@]12CC[C@@H]3c4ccc(O)cc4C(=O)C[C@H]3[C@@H]1CC[C@@H]2O	–	–	–	–	–	–	–	–	–	–	–	–	inactive	–
CCCCN(C)C(=O)CCCCCS[C@@H]1C[C@@H]2[C@H](CC[C@]3(C)[C@@H](O)CC[C@@H]23)c2ccc(O)cc21	45%	11%	25%	22%	0%	63%	82%	9%	31%	95%	74%	33%	–	Activity [14]: 2.3; Activity [22]: Active; Activity [23]: 2.3
C[C@]12CC[C@@H]3c4ccc(O)cc4C=C[C@H]3[C@@H]1CC[C@@H]2O	–	–	–	–	–	–	–	–	–	–	–	–	inactive	–
